Source: ChEMBL document CHEMBL4219108, “Synthesis, photophysical properties, and photodynamic activity of positional isomers of TFPP-glucose conjugates” (Bioorg Med Chem, 2018)
Calls of active or inactive are those of the source. The rule behind the calls is not given here.

Tests used:
Rattus norvegicus = species on record: Rattus norvegicus; test: Phototoxicity against rat RGK1 cells assessed as reduction in cell survival at 0.2 to 1 uM pretreated for 24 hrs followed by 16 J/cm2 irradiation with halogen lamp measured after 24 hrs by CCK8 assay; assay type: functional, cell-based
Outline: (§1)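 HeLa, U251 (DMEM, 10% FCS) or RGK cells plated 5×10^3/well and grown 24 h. Conjugate added at 0.1–1 µM (final 1% DMSO) for 24 h. Cells PBS-washed twice, given fresh medium and irradiated with a 100 W halogen lamp (water jacket, λ >500 nm) to 16 J cm⁻². WST-8 absorbance read at 450 nm 24 h later; survival normalized to untreated wells. EC50 for 50% cell death. Mean ± SD of six replicates.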

[1] = Drug uptake in rat RGK1 cells at 2.5 uM measured after 8 to 24 hrs in presence of GLUT1 inhibitor cytochalasin B by fluorescence assay; assay type: ADME, cell-based
Outline: (§2)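 RGK cells (MNNG-induced mutant of rat RGM gastric mucosal line; DMEM/F12 1:1, 10% FCS, antibiotic-antimycotic) plated 2.5×10^6/well for 24 h. Pre-incubated 2 h with or without cytochalasin B (50 µM final), then given 2.5 µM compound in medium with 1% DMSO for 8 or 24 h. PBS-washed twice, lysed in DMSO. Fluorescence read at ex 430/em 650 nm and quantified against per-compound DMSO calibration. Mean ± SD of three replicates.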

[2] = Dark toxicity in human HeLa cells assessed as reduction in cell survival at 1 uM measured after 24 hrs by CCK8 assay; assay type: cell-based
Outline: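 HeLa cells seeded 5×10^3/well, grown 24 h (37°C, 5% CO2), then given conjugate at 1.0 μM (final 1% DMSO) for 24 h. Washed twice with PBS, fresh medium added, kept without light (0 J cm⁻²). WST-8 (CCK-8) read at 450 nm 24 h later. Survival normalized to untreated wells; mean ± SD of six replicates.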

U-251 = test: Phototoxicity against human U251 cells assessed as reduction in cell survival at 0.2 to 1 uM pretreated for 24 hrs followed by 16 J/cm2 irradiation with halogen lamp measured after 24 hrs by CCK8 assay; assay type: functional, cell-based; outline: as §1
[3] = n-Octanol/water partition co-efficient, log P of the compound by RP-TLC method; assay type: physicochemical
Outline: (§3)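 Log P (n-octanol/water partition) determined by reverse-phase thin-layer chromatography.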

HeLa = test: Phototoxicity against human HeLa cells assessed as reduction in cell survival up to 1 uM pretreated for 24 hrs followed by 16 J/cm2 irradiation with halogen lamp measured after 24 hrs by CCK8 assay; assay type: functional, cell-based; outline: as §1
[4] = Drug uptake in rat RGK1 cells at 2.5 uM measured after 8 to 24 hrs by fluorescence assay; assay type: ADME, cell-based; outline: as §2
[5] = Lipophilicity, log P of the compound; assay type: physicochemical; details: octanol/water; outline: as §3

SMILES	Activity (Rattus norvegicus)	Drug uptake [1]	Activity [2]	Activity (U-251)	logP [3]	Activity (HeLa)	Drug uptake [4]	logP [5]
OC[C@H]1OC(O)[C@H](O)[C@@H](O)[C@@H]1Sc1c(F)c(F)c(-c2c3nc(c(-c4c(F)c(F)c(F)c(F)c4F)c4ccc([nH]4)c(-c4c(F)c(F)c(F)c(F)c4F)c4nc(c(-c5c(F)c(F)c(F)c(F)c5F)c5ccc2[nH]5)C=C4)C=C3)c(F)c1F (stereo partly specified)	Active	Not Active	Non-Toxic	Active	6.3	Active	Active	
OC1O[C@H](CSc2c(F)c(F)c(-c3c4nc(c(-c5c(F)c(F)c(F)c(F)c5F)c5ccc([nH]5)c(-c5c(F)c(F)c(F)c(F)c5F)c5nc(c(-c6c(F)c(F)c(F)c(F)c6F)c6ccc3[nH]6)C=C5)C=C4)c(F)c2F)[C@@H](O)[C@H](O)[C@H]1O (stereo partly specified)	Active		Non-Toxic	Active	6.5	Active	Active	
OCCOc1c(F)c(F)c(-c2c3nc(c(-c4c(F)c(F)c(F)c(F)c4F)c4ccc([nH]4)c(-c4c(F)c(F)c(OCCO)c(F)c4F)c4nc(c(-c5c(F)c(F)c(F)c(F)c5F)c5ccc2[nH]5)C=C4)C=C3)c(F)c1F								6.5
OCCOc1c(F)c(F)c(-c2c3nc(c(-c4c(F)c(F)c(OCCO)c(F)c4F)c4ccc([nH]4)c(-c4c(F)c(F)c(F)c(F)c4F)c4nc(c(-c5c(F)c(F)c(F)c(F)c5F)c5ccc2[nH]5)C=C4)C=C3)c(F)c1F								6.5
OC[C@H]1OC(Sc2c(F)c(F)c(-c3c4nc(c(-c5c(F)c(F)c(F)c(F)c5F)c5ccc([nH]5)c(-c5c(F)c(F)c(F)c(F)c5F)c5nc(c(-c6c(F)c(F)c(F)c(F)c6F)c6ccc3[nH]6)C=C5)C=C4)c(F)c2F)[C@H](O)[C@@H](O)[C@@H]1O (stereo partly specified)	Active		Non-Toxic	Active	6.05	Active	Active	
OCCOc1c(F)c(F)c(-c2c3nc(c(-c4c(F)c(F)c(OCCO)c(F)c4F)c4ccc([nH]4)c(-c4c(F)c(F)c(OCCO)c(F)c4F)c4nc(c(-c5c(F)c(F)c(F)c(F)c5F)c5ccc2[nH]5)C=C4)C=C3)c(F)c1F								5.4
OC[C@H]1OC(O)[C@H](O)[C@@H](Sc2c(F)c(F)c(-c3c4nc(c(-c5c(F)c(F)c(F)c(F)c5F)c5ccc([nH]5)c(-c5c(F)c(F)c(F)c(F)c5F)c5nc(c(-c6c(F)c(F)c(F)c(F)c6F)c6ccc3[nH]6)C=C5)C=C4)c(F)c2F)[C@@H]1O (stereo partly specified)	Active	Not Active	Non-Toxic	Active	6.21	Active	Active	
OC[C@H]1OC(O)[C@H](Sc2c(F)c(F)c(-c3c4nc(c(-c5c(F)c(F)c(F)c(F)c5F)c5ccc([nH]5)c(-c5c(F)c(F)c(F)c(F)c5F)c5nc(c(-c6c(F)c(F)c(F)c(F)c6F)c6ccc3[nH]6)C=C5)C=C4)c(F)c2F)[C@@H](O)[C@@H]1O (stereo partly specified)	inactive	Not Active	Non-Toxic	inactive	6.87	inactive	Active	
